Results on two compounds are retold here after ChEMBL document CHEMBL4699605, “Synthesis and biological evaluation of novel flexible nucleoside analogues that inhibit flavivirus replication in vitro” (Bioorg Med Chem, 2020).

Each structure is given as a SMILES string.

For one test, the system named is dengue virus type 2. The experiment in a line: Antiviral activity against DENV-2 infected in African green monkey Vero cells assessed as virus titer reduction incubated for 48 hrs by plaque assay. The test is classed as functional, organism-based.
Test [1] is described as follows: Inhibition of Dengue virus 2'-O methyltransferase incubated for 15 mins followed by [methyl-3-H]-AdoMet addition and measured after 30 mins by microbeta counter method. An outline of the steps: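 DENV-3 2′-O-MTase (0.5 µM) in 40 mM Tris-HCl pH 7.5 and 5 mM DTT with 1 µM capped RNA GpppAC5 and 10 µM AdoMet containing [3H]AdoMet, 30 °C for 30 min. Stopped by 20-fold dilution in ice-cold 100 µM AdoHcy. RNA captured on DEAE filter, washed, and transferred radioactivity counted. Inhibitor serially diluted, points in triplicate; IC50 from logistic dose-response fit with slope factor.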

Test [2] is described as follows: Inhibition of Dengue virus N-7 methyltransferase incubated for 15 mins followed by [methyl-3-H]-AdoMet addition and measured after 15 mins by microbeta counter method.

In general, EC50 refers to the midpoint of the concentration-response curve. `C#C[C@@]1(O)[C@H](O)[C@@H](CO)O[C@H]1n1ccc2c(N)ncnc21`: in the test on dengue virus type 2, the concentration giving a half-maximal response (EC50) stood at 640 nM.

Usually IC50 stands for the concentration that gives 50% inhibition. Take `Nc1ncnc2c1ncn2[C@@H]1O[C@H](C[C@@H](N)CC[C@H](N)C(=O)O)[C@@H](O)[C@H]1O` [SINEFUNGIN]: the IC50 amounted to 41 nM in test [1] and 30 nM in test [2].
